Screening results from PubChem.
Yeast life ext: compounds extending yeast replicative lifespan, primary screen, S. cerevisiae, OD615; inhibition of the nicotinamide effect, % at 10 µM; AID 775, 2007; actives 0.68% (n = 130,000); S. cerevisiae growth with nicotinamide; deaD strain in restrictive glucose medium;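 active means inhibition above a set limit, placed 3 SD over the median of all compounds, cut at about 26% in these data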
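System: DeaD-strain S. cerevisiae / Buffer or medium: CSMM-D, restrictive glucose (dextrose) synthetic minimal medium / Probe or stimulus: nicotinamide, 1.5 mM, co-present with compound / Compound: one concentration, 10 µM, DMSO 0.25% / Incubation: 48 h compound exposure at 30 °C, humidified / Technique: optical density (absorbance) at 615 nm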
BB579 growth dn: growth inhibitors of yeast BB579 in restrictive medium, primary screen, yeast lifespan-shortening project, S. cerevisiae. OD615, 48 h. inhibition, % at 10 µM. actives 0.51% (n = 140,000);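 active means inhibition above a set limit, 3 SD over the mean compound inhibition, cut at about 44% in these data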
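Material: Saccharomyces cerevisiae DeaD strain BB579, replicative lifespan model yeast; buffer or medium: CSMM-D restrictive synthetic medium containing dextrose (glucose); compound: 10 µM single dose, DMSO 0.25%; timing: 48 h compound exposure at 30 °C after 4 h preincubation; signal: turbidity as optical density at 615 nm; benchmarks: positive control amphotericin B 10 µg/mL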
PostGolgi ctrl: growth inhibition of yeast control strain, primary screen, counter-screen for post-Golgi transport modulator project; actives 5% (n = 98,000); efflux-deficient yeast background strain, growth absorbance A615, 16 h; AID 738, 2007; inhibition, % at 10 µM
PostGolgi yeast: phenotypic screen on post-Golgi transport, primary screen; AID 739, 2007; actives 0.9% (n = 98,000); post-Golgi transport phenotypic cell assay; inhibition, % at 10 µM;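 further: yeast cells grown in 1536-well plates; yeast grown about 18 h at 30C before absorbance read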
Large screens that a line does not name were inactive. The full list was thinned out, with hits kept by preference. Unless noted, no stated cut-off is given here; in the data, active means inhibition above about 30%; inactive means the rest.

CC1CCN(C(=O)c2cc(-c3ccccc3O)on2)CC1	PostGolgi ctrl 34.9
Cc1onc(-c2ccccc2)c1C(=O)NNC(=S)NC(=O)/C=C/c1cccs1	none (no result: PostGolgi ctrl, PostGolgi yeast)
COc1ccc(C)cc1S(=O)(=O)N1CCN(S(=O)(=O)c2cc(C)ccc2OC)C(C)C1 (centres undefined)	none
O=C(CC(Nc1ccccc1)C(=O)O)c1ccccc1 (centres undefined)	none
COc1cc(OC)cc(C(=O)NCCCN2CCN(CCCNC(=O)c3cc(OC)cc(OC)c3)CC2)c1	Yeast life ext 41 (no result: PostGolgi ctrl, PostGolgi yeast)
CON(C)c1nc(OCCNC(=O)OCc2ccc(Cl)cc2Cl)nc(N(C)C)n1	none
O=C1NC(=S)SC1=C1CCCCCC1	PostGolgi ctrl 64.2
Cc1cc(C)cc(NS(=O)(=O)c2cnc(Cl)c(Cl)c2)c1	BB579 growth dn 76, PostGolgi ctrl 43
CCSc1nnc(NC(=O)[C@@H](NC(=O)c2ccc(C(C)(C)C)cc2)C(C)C)s1	none (no result: PostGolgi ctrl, PostGolgi yeast)
COc1ccc(-n2c(=O)c3ccccc3n(CC(=O)NC3CCCCC3)c2=O)c(OC)c1	none
Cc1nc(NCc2ccc3c(c2)OCO3)c2oc3ccccc3c2n1	none
CC(=O)c1ccc(N2CCN(C(=O)C3(S(=O)(=O)c4ccc(Cl)cc4)CC3)CC2)cc1	none
CCNC(=O)NC(=O)CSc1ccccc1F	none (no result: PostGolgi ctrl, PostGolgi yeast)
O=C(CSC1=NS(=O)(=O)c2ccccc21)Nc1ccccc1	BB579 growth dn 72.8
Cc1cccc(N/C(=N\S(=O)(=O)c2ccccc2)C(F)(F)F)c1	none
O=C(COC(=O)C1CCN(S(=O)(=O)c2ccc3c(c2)OCCO3)CC1)Nc1ccc(C(F)(F)F)cc1	none (no result: PostGolgi ctrl, PostGolgi yeast)
COC(=O)c1c(NC(=O)c2nn(C)cc2Cl)sc2c1CCCC2	PostGolgi ctrl 33
c1coc(CNc2nc(N3CCCCC3)nc3ccccc23)c1	PostGolgi yeast 40.0
O=[N+]([O-])c1ccc(O)c2ncccc12	BB579 growth dn 99 (no result: PostGolgi ctrl, PostGolgi yeast)
Cn1c(=O)c(C(=O)CCl)c(N)n(CC2CC2)c1=O	none (no result: PostGolgi ctrl, PostGolgi yeast)
CCSc1nc(N2CCOCC2)c2c(c1C#N)CCCC2	PostGolgi ctrl 40.5
NNC(=O)c1ccc(COc2ccc3c(c2)CCC3)o1	BB579 growth dn 91 (no result: PostGolgi ctrl, PostGolgi yeast)
CC1(C)CC(=O)c2sc(NC(=O)C3CC3)nc2C1	PostGolgi ctrl 36.1
COC(=O)c1c(NC(=O)c2ccc(Br)s2)sc2c1CCC2	none
CC(=O)Nc1ccc(NC(=O)C2CCCCC2C(=O)O)cc1 (centres undefined)	none (no result: PostGolgi ctrl, PostGolgi yeast)
CCCn1c(SCC(=O)N2c3ccccc3Sc3ccccc32)nc2c1c(=O)n(C)c(=O)n2C	PostGolgi ctrl 32.1
CCCC(=O)C1=C(O)C(C(=O)OC)C(C)(C)CC1=Nc1ccc(N)cc1 (centres undefined)	none
O=C(NCc1ccco1)c1c(O)c2cccc3c2n(c1=O)CCC3	Yeast life ext 47
O=C(c1cccc(S(=O)(=O)N2CCCCC2)c1)N1CCCCC1	PostGolgi ctrl 38
O=C(N/N=C/C=C/c1ccccc1)c1cccc(Br)c1	none
Cn1c(=O)c2nc(-c3ccccc3)oc2c2ccccc21	BB579 growth dn 78.4, PostGolgi ctrl 61.3
O=C1C(=O)N(CCN2CCOCC2)C(c2ccccn2)/C1=C(/O)c1ccccc1 (centres undefined)	Yeast life ext 26.0
Cc1ccccc1OCC(=O)NNC(=S)NC(=O)c1ccccc1[N+](=O)[O-]	none (no result: PostGolgi ctrl, PostGolgi yeast)
CC(=O)N1CCC(O)(c2cccc(C(F)(F)F)c2)CC1	none
Cc1ccc(S(=O)(=O)n2nc(C)c(Br)c2C)c(C)c1C	PostGolgi ctrl 48.0
Cc1ccc(S(=O)(=O)c2c(C)nn(C(C)(C)C)c2OC(=O)c2ccco2)cc1	none
CCn1c2ccccc2c2nnc(SCC(=O)NCCOC)nc21	none
Cc1ccc(C(O)P(=O)(OC2CCCCC2)OC2CCCCC2)cc1 (centres undefined)	PostGolgi ctrl 40
O=C(N=Nc1c(O)[nH]c2ccc(Br)cc12)c1ccccc1-n1cccc1	PostGolgi ctrl 36.5
CC(C)c1ccc(NC(=S)NCCc2c[nH]c3ccccc23)cc1	BB579 growth dn 54.9 (no result: PostGolgi ctrl, PostGolgi yeast)
COc1ccc(-n2c(C)c3c(OC)cccc(=O)c3c2C)cc1	PostGolgi ctrl 34.4
Cc1cc(N2CCN(C(=O)c3ccco3)CC2)n2nc(-c3cccc(Cl)c3)cc2n1	PostGolgi ctrl 52
CCc1ccc2[nH]c(=O)c(CN(Cc3ccccc3)C(=O)Nc3ccccc3OC)cc2c1	PostGolgi ctrl 71
COc1ccc2c(=O)c3c(=O)n(Cc4ccco4)c(C(C)C)nc3oc2c1	none (no result: Yeast life ext, PostGolgi ctrl, PostGolgi yeast)
CC1Nc2ccccc2C(=O)N1NS(=O)(=O)c1ccccc1 (centres undefined)	none (no result: PostGolgi ctrl, PostGolgi yeast)
CCc1nc(SCC(=O)N2CCN(c3ccccc3)CC2)c2oc3ccccc3c2n1	PostGolgi ctrl 32.7
CCOc1ccc2nc(NC(=O)CN3CCC(n4nnc5cc(C(F)(F)F)ccc54)CC3)sc2c1	PostGolgi ctrl 35
CCCN(CCC)C(=O)CCSCCC(=O)N(CCC)CCC	none (no result: PostGolgi ctrl, PostGolgi yeast)
Cc1nc2c3ccccc3nc(SCC(=O)N3CC(C)CC(C)C3)n2n1 (centres undefined)	PostGolgi ctrl 32
CC1(c2ccccc2)NC(=O)N(Cc2ccc([N+](=O)[O-])cc2)C1=O (centres undefined)	none (no result: PostGolgi ctrl, PostGolgi yeast)
Cc1ccc(N(C(=O)CCl)C(C(=O)NC2CCCCC2)c2cccnc2)cc1C (centres undefined)	none (no result: PostGolgi ctrl, PostGolgi yeast)
O=C1C(Cl)=C(NCC2CCCO2)C(=O)N1c1ccccc1 (centres undefined)	none
Cc1nn(Cc2ccccc2Cl)c(C)c1NC(=O)NC12CC3CC(CC(C3)C1)C2	PostGolgi ctrl 34.7
Cc1cccc(N2CCN(C(=O)c3ccoc3C)CC2)c1C	none (no result: PostGolgi ctrl, PostGolgi yeast)
CCOc1ccc(C2/C(=C(\O)c3c(C)[nH]c(C(=O)OC)c3C)C(=O)C(=O)N2CCN(C)C)cc1 (centres undefined)	none
CS(=O)(=O)Nc1ccc(OCc2ccccc2)cc1	PostGolgi ctrl 31.0
COc1ccc(CNC(=O)C2CCCN(S(=O)(=O)c3cc(C)ccc3OC)C2)cc1 (centres undefined)	PostGolgi ctrl 40.0
COc1ccccc1NC(=O)N(Cc1ccco1)Cc1cc2cc(C)cc(C)c2[nH]c1=O	PostGolgi ctrl 67
O=C(Nc1cc(C(F)(F)F)ccc1-n1cnc2ccccc21)c1ccccc1	none (no result: PostGolgi ctrl, PostGolgi yeast)
C/C(=N/O)c1ccc2c(c1)OCCOCCOc1cc(/C(C)=N/O)ccc1OCCOCCO2	none (no result: PostGolgi ctrl, PostGolgi yeast)
O=C(N=Nc1c(O)[nH]c2ccc(Br)cc12)c1cc(-c2cccc3ccccc23)n[nH]1	none (no result: PostGolgi ctrl, PostGolgi yeast)
O=C(COC(=O)CNC(=O)c1ccccc1)Nc1nc(-c2ccccc2)cs1	none (no result: PostGolgi ctrl, PostGolgi yeast)
CC1(C)CC(=O)C(C=NCCN2CCN(C(=S)Nc3ccc(F)cc3)CC2)=C(O)C1	none
COc1ccc(OC2C(=O)N(Cc3ccc4c(c3)OCO4)C2c2sccc2C)cc1 (centres undefined)	none
Cc1ccc(OCCOc2ccc(Br)cc2)c([N+](=O)[O-])n1	none (no result: PostGolgi ctrl, PostGolgi yeast)
CCC(C)NC(=O)COC(=O)c1oc2ccccc2c1CSc1ccc(Cl)cc1 (centres undefined)	none (no result: PostGolgi ctrl, PostGolgi yeast)
Cc1ccc(S(=O)(=O)Nc2ccc(SC(F)F)cc2)c(C)c1	BB579 growth dn 61.1 (no result: PostGolgi ctrl, PostGolgi yeast)
